Assay results reported in ChEMBL document CHEMBL4402547, “Synthesis and Pharmacological Characterization of Conformationally Restricted Retigabine Analogues as Novel Neuronal Kv7 Channel Activators” (J Med Chem, 2020).
Calls of active or inactive are those of the source. No cut-off for these calls is given here.

Legend:
[1] = target: T1, Potassium voltage-gated channel subfamily KQT member 2 (Homo sapiens, UniProt O43526); test: Activation of human Kv7.2 expressed in CHO cells assessed as increase in current amplitude at 10 uM measured at holding potential of -40 mV by whole cell patch clamp electrophysiology assay relative to control; assay type: cell-based
How it was run: (§1)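 CHO cells transiently co-transfected (Lipofectamine 2000, 4 μg total cDNA, EGFP marker) with human channel cDNA in pcDNA3.1, recorded 24 h later. Whole-cell patch clamp at 20–22°C, 3–5 MΩ pipettes, perfused extracellular solution pH 7.4. Held at −80 mV; 3-s ramps −80 to +20 mV ± 10 μM drug. Current at −40 mV with vs without drug expressed as ratio; ≥3 cells from ≥2 transfections, mean ± SEM.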

[2] = target: T1, Potassium voltage-gated channel subfamily KQT member 2; test: Activation of human Kv7.2 expressed in CHO cells assessed as increase in current amplitude at 10 uM measured at holding potential of 0 mV by whole cell patch clamp electrophysiology assay relative to control; assay type: cell-based
How it was run: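 Transiently transfected CHO cells expressing human Kv7.2, whole-cell patch clamp at 20–22°C in HEPES-buffered saline pH 7.4. Cells held at −80 mV and ramped −80 to +20 mV over 3 s, before and during 10 μM drug. Ramp current at 0 mV taken as drug/control ratio; mean ± SEM of ≥3 cells, ≥2 transfections.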

[3] = Photostability of compound in pH 7.4 buffer assessed as compound degradation at 100 ug/ml incubated for 4 hrs under natural solar light-irradiation by HPLC analysis relative to control
How it was run: (§2)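 DMSO solutions diluted in pH 7.4 buffer, held in 1 cm quartz cells and exposed to natural daylight. Light-shielded controls kept at 37°C in foil. Aliquots drawn at set intervals and parent compound loss measured by UHPLC: C18 column, 0.1% TFA water/acetonitrile gradient, 45°C, detection at 254 nm.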

[4] = Photostability of compound in pH 7.4 buffer assessed as compound degradation at 100 ug/ml incubated for 6 hrs under natural solar light-irradiation by HPLC analysis relative to control; how it was run: as §2
[5] = Photostability of compound in pH 7.4 buffer assessed as compound degradation at 100 ug/ml incubated for 2 hrs under natural solar light-irradiation by HPLC analysis relative to control; how it was run: as §2
[6] = tested on: Potassium voltage-gated channel subfamily KQT member 2 (Homo sapiens), O43526 [F168L]; test: Activation of ICA-insensitive human Kv7.2 F168L mutant expressed in CHO cells assessed as increase in channel current amplitude at 10 uM measured at holding potential of -40 mV by whole cell patch clamp electrophysiology assay; assay type: cell-based; how it was run: as §1
[7] = tested on: Potassium voltage-gated channel subfamily KQT member 2 (Homo sapiens), O43526 [W236L]; test: Activation of human Kv7.2 W236L mutant expressed in CHO cells assessed as channel current amplitude at 10 uM measured at holding potential of -40 mV by whole cell patch clamp electrophysiology assay; assay type: cell-based; how it was run: as §1
Chain of Potassium voltage-gated channel subfamily KQT member 2 (Homo sapiens), O43526 [W236L] (O43526 whole entry W236L): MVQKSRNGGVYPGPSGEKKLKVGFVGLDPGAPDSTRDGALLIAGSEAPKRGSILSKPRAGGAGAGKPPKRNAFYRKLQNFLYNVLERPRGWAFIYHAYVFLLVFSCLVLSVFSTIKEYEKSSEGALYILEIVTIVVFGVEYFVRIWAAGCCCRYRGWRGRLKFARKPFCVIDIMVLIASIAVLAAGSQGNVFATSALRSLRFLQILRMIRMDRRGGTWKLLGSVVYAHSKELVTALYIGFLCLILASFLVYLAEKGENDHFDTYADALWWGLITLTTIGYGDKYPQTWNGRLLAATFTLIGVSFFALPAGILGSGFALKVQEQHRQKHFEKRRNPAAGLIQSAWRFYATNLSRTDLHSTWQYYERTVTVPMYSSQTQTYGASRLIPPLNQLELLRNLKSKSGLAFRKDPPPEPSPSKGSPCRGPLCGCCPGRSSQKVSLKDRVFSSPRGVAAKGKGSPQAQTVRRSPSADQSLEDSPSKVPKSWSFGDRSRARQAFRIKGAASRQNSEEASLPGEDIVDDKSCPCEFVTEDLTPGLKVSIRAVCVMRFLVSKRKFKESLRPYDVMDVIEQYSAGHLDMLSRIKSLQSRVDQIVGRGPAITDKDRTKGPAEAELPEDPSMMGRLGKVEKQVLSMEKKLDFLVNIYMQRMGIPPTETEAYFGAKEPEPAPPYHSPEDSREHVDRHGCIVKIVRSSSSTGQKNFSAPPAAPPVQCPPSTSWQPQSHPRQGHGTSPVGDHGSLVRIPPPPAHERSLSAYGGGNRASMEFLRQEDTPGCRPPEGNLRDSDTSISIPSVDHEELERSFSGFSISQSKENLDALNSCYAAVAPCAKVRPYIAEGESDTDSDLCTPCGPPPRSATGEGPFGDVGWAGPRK

T1 sequence (O43526 whole entry, the tested form may be a part): as the sequence (O43526 whole entry W236L) above, with L236W counted along it
Chain of Potassium voltage-gated channel subfamily KQT member 2 (Homo sapiens), O43526 [F168L] (O43526 whole entry F168L): as the sequence (O43526 whole entry W236L) above, with F168L, L236W counted along it

O=C(CC1CCCCC1)Nc1ccc2c(c1)CCN2Cc1ccc(F)cc1
Activity [1]: inactive
Activity [2]: inactive

COc1ccc(CN2CCc3cc(NS(=O)(=O)C4CCCCC4)ccc32)cc1
Drug degradation [3]: 84.7%
Activity [1]: inactive
Activity [2]: Active
Drug degradation [4]: > 99%
Drug degradation [5]: 37.5%

O=S(=O)(Nc1ccc2c(c1)CCN2Cc1ccc(F)cc1)N1CCCCCC1
Activity [1]: inactive
Activity [2]: inactive

O=C(Nc1ccc2c(c1)CCN2Cc1ccc(F)cc1)NC1CCCCC1
Activity [1]: inactive
Activity [2]: inactive

O=S(=O)(Nc1ccc2c(c1)CCN2Cc1ccc(C(F)(F)F)cc1)C1CCCCC1
Activity [1]: inactive
Activity [2]: inactive

CCOC(=O)Nc1ccc2c(c1)CCN2Cc1ccc(F)cc1
Activity [1]: inactive
Activity [2]: inactive

O=C(c1ccc(F)cc1)N1CCc2cc(NS(=O)(=O)C3CCCCC3)ccc21
Activity [1]: inactive
Activity [2]: inactive

CC(C)(C)CNC(=N)Nc1ccc2c(c1)CCN2Cc1ccc(F)cc1
Activity [1]: inactive
Activity [2]: inactive

O=S(=O)(Nc1ccc2c(c1)CCN2CCc1ccc(F)cc1)C1CCCCC1
Activity [1]: inactive
Activity [2]: inactive

CCCCN(C)CC(=O)Nc1ccc2c(ccn2Cc2ccc(C(F)(F)F)cc2)c1
Activity [1]: inactive
Activity [2]: inactive

O=S(=O)(Nc1ccc2c(c1)CCN2Cc1ccc(F)c(F)c1)C1CCCCC1
Activity [1]: inactive
Activity [2]: inactive

O=S(=O)(CCC1CCCCC1)Nc1ccc2c(ccn2Cc2ccc(F)cc2)c1
Activity [1]: inactive
Activity [2]: inactive

CC1(C)[C@H]2CC[C@]1(CS(=O)(=O)Nc1ccc3c(c1)CCN3Cc1ccc(F)cc1)C(=O)C2
Activity [1]: inactive
Activity [2]: inactive

O=S(=O)(Nc1ccc2c(c1)CCN2Cc1ccc(C(F)(F)F)cc1C(F)(F)F)C1CCCCC1
Activity [1]: inactive
Activity [2]: inactive

CCCCNCC(=O)Nc1ccc2c(ccn2Cc2ccc(C(F)(F)F)cc2)c1
Activity [1]: inactive
Activity [2]: inactive

O=S(=O)(Nc1ccc2c(c1)CCN2Cc1ccc(F)cc1)c1ccccc1
Activity [1]: inactive
Activity [2]: inactive

COc1ccc(Cn2ccc3cc(NS(=O)(=O)C4CCCCC4)ccc32)cc1
Activity [1]: inactive
Activity [2]: inactive

CC1(C)[C@@H]2CC[C@@]1(CS(=O)(=O)Nc1ccc3c(c1)CCN3Cc1ccc(F)cc1)C(=O)C2
Activity [1]: inactive
Activity [2]: inactive

O=S(=O)(Nc1ccc2c(ccn2Cc2ccc(C(F)(F)F)cc2)c1)C1CCCCC1
Activity [1]: inactive
Activity [2]: inactive

O=C(Nc1ccc(Cl)nc1)c1ccc(F)c(F)c1
Activity [6]: inactive
Activity [7]: Active
Activity [1]: Active
Activity [2]: Active

CCOC(=O)Nc1ccc(NCc2ccc(F)cc2)nc1N
Activity [1]: Active
Activity [2]: Active

O=S(=O)(Nc1ccc2c(c1)CCN2Cc1ccc(F)cc1F)C1CCCCC1
Drug degradation [3]: 81.7%
Activity [1]: inactive
Activity [2]: Active
Drug degradation [4]: > 99%
Drug degradation [5]: 33.5%

CC(C)CS(=O)(=O)Nc1ccc2c(c1)CCN2Cc1ccc(F)cc1
Activity [1]: inactive
Activity [2]: inactive

CCCCCCS(=O)(=O)Nc1ccc2c(c1)CCN2Cc1ccc(F)cc1
Activity [1]: inactive
Activity [2]: inactive

O=S(=O)(Nc1ccc2c(ccn2Cc2ccc(F)cc2)c1)C1CCCCC1
Drug degradation [3]: 15.8%
Activity [1]: inactive
Activity [2]: Active
Drug degradation [4]: 23.1%
Drug degradation [5]: 6.46%

CC(=O)Nc1ccc2c(c1)CCN2Cc1ccc(F)cc1
Activity [1]: inactive
Activity [2]: inactive

CC1CC(C)CN(S(=O)(=O)Nc2ccc3c(c2)CCN3Cc2ccc(F)cc2)C1 (stereo unspecified)
Activity [1]: inactive
Activity [2]: inactive

CCCCS(=O)(=O)Nc1ccc2c(c1)CCN2Cc1ccc(F)cc1
Activity [1]: inactive
Activity [2]: inactive

COc1ccc(CN2c3ccc(NS(=O)(=O)C4CCCCC4)cc3CC2C)cc1 (racemic)
Activity [1]: inactive
Activity [2]: inactive

O=C(Cc1ccc(Cl)cc1)N1CCc2cc(NS(=O)(=O)C3CCCCC3)ccc21
Activity [1]: inactive
Activity [2]: inactive

CCCCCCC(=O)Nc1ccc2c(c1)CCC/C2=C/c1ccc(C(F)(F)F)cc1
Activity [1]: inactive
Activity [2]: inactive

CCCCCCCCCCCCCCCC(=O)Nc1ccc2c(ccn2Cc2ccc(C(F)(F)F)cc2)c1
Activity [1]: inactive
Activity [2]: inactive

CCCCCCC(=O)Nc1ccc2c(c1)CCC/C2=C\c1ccc(C(F)(F)F)cc1
Activity [1]: inactive
Activity [2]: inactive

CC(C)(C)CNC(=O)Nc1ccc2c(c1)CCN2Cc1ccc(F)cc1
Activity [1]: inactive
Activity [2]: inactive

CCCCCCC(=O)Nc1ccc2c(ccn2Cc2ccc(O)cc2)c1
Activity [1]: inactive
Activity [2]: inactive

CCCCCCC(=O)Nc1ccc2c(ccn2Cc2ccc(OCOC)cc2)c1
Activity [1]: inactive
Activity [2]: inactive

O=C(Nc1ccc2c(c1)CCN2Cc1ccc(F)cc1)C1CCCCC1
Activity [1]: inactive
Activity [2]: inactive

O=[N+]([O-])c1cc(Br)ccc1CN1CCc2cc(NS(=O)(=O)C3CCCCC3)ccc21
Activity [1]: inactive
Activity [2]: Active

CCCCCCC(=O)Nc1ccc2c(c1)CCCC2Cc1ccc(C(F)(F)F)cc1 (racemic)
Activity [1]: inactive
Activity [2]: inactive

CC(C)[C@H]1CC[C@H](C)C[C@@H]1OC(=O)Nc1ccc2c(c1)CCN2Cc1ccc(F)cc1
Activity [1]: inactive
Activity [2]: inactive
